Data published in ChEMBL document CHEMBL1144012, “Indole- and indolizine-glyoxylamides displaying cytotoxicity against multidrug resistant cancer cell lines” (Bioorg Med Chem Lett, 2008).

Legend:
Assay type in all cases: functional, cell-based
[1] = Cytotoxicity against human HL60/TX1000 cells after 72 hrs by MTT assay; conditions: HL60/TX1000, 72 h
Summary of the method: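 HL-60/TX1000 cells (Taxol-resistant HL-60 subline selected by stepwise Taxol exposure; overexpress MDR1/P-glycoprotein) grown in RPMI1640 with 10% FC plus penicillin/streptomycin, split every third day, set to 2 · 10⁵ cells/mL the day before the experiment, and used in exponential growth. Compounds were diluted into medium from 1 mM DMSO stock and tested at various concentrations for 72 h. IC50 was read by […] tetrazolium assay.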

P388 = test: Cytotoxicity against mouse P388 cells after 72 hrs […]; conditions: P388, 72 h
DU-145 = test: Cytotoxicity against human DU145 cells after 72 hrs […]; conditions: DU-145, 72 h
[2] = Cytotoxicity against human MDA435 cells after 72 hrs […]; conditions: MDA-MB-435, 72 h
HL-60 = test: Cytotoxicity against human HL60 cells after 72 hrs […]; conditions: HL-60, 72 h
[3] = Cytotoxicity against human MESSA/DX5 cells after 72 hrs […]; conditions: MES-SA/Dx5, 72 h
[4] = Cytotoxicity against human MESSA cells after 72 hrs […]; conditions: MES-SA

Cc1cnc(NC(=O)C(=O)c2cn(Cc3ccc(Cl)cc3)c3ccccc23)s1
IC50 [1]: 50 nM

O=C(Nc1ccon1)C(=O)c1cn(Cc2ccc(Cl)cc2)c2ccccc12
IC50 [1]: 50 nM

O=C(Nc1cccc2cccnc12)C(=O)c1cn(Cc2ccc(Cl)cc2)c2ccccc12
IC50 [1]: > 10000 nM

O=C(Nc1ccno1)C(=O)c1cn(Cc2ccc(Cl)cc2)c2ccccc12
IC50 [1]: 50 nM

O=C(Nc1ccccn1)C(=O)c1cn(Cc2ccc(Cl)cc2)c2ccccc12
IC50 [1]: > 10000 nM

Cc1cc(NC(=O)C(=O)c2cc(Cc3ccc(Cl)cc3)n3ccccc23)sn1
IC50 [1]: 60 nM

O=C(Nc1nncs1)C(=O)c1cn(Cc2ccc(Cl)cc2)c2ccccc12
IC50 [1]: 100 nM

Cc1nsc(NC(=O)C(=O)c2cn(Cc3ccc(Cl)cc3)c3ccccc23)c1Cl
IC50 [1]: 5000 nM

Cc1ccc2cc(NC(=O)C(=O)c3cn(Cc4ccc(Cl)cc4)c4ccccc34)ccc2n1
IC50 [1]: 500 nM

O=C(Nc1noc2ccccc12)C(=O)c1cn(Cc2ccc(Cl)cc2)c2ccccc12
IC50 [1]: > 10000 nM

Cc1cc(NC(=O)C(=O)c2cn(Cc3ccc(Cl)cc3)c3ccccc23)sn1
IC50 [1]: 10 nM

NC(=O)c1ccc(NC(=O)C(=O)c2cn(Cc3ccc(Cl)cc3)c3ccccc23)nc1
IC50 [1]: 50 nM

Cc1cc(NC(=O)C(=O)c2cn(Cc3ccc(Cl)cc3)c3ccccc23)no1
IC50 [1]: 50 nM

CSc1nnc(NC(=O)C(=O)c2cn(Cc3ccc(Cl)cc3)c3ccccc23)s1
IC50 [1]: 1000 nM

O=C(Nc1cccnc1)C(=O)c1cn(Cc2ccc(Cl)cc2)c2ccccc12
IC50 [1]: 6000 nM

C[n+]1ccc(NC(=O)C(=O)c2cn(Cc3ccc(Cl)cc3)c3ccccc23)cc1
IC50 [1]: > 10000 nM

CC(C)(C)c1csc(NC(=O)C(=O)c2cn(Cc3ccc(Cl)cc3)c3ccccc23)n1
IC50 [1]: 5000 nM

Cc1cc(NC(=O)C(=O)c2cn(Cc3ccc(Cl)cc3)c3ccccc23)on1
IC50 [1]: 50 nM

O=C(Nc1ccc2ncccc2c1)C(=O)c1cn(Cc2ccc(Cl)cc2)c2ccccc12
IC50 [1]: 50 nM

O=C(Nn1cnnc1)C(=O)c1cn(Cc2ccc(Cl)cc2)c2ccccc12
IC50 [1]: > 10000 nM

O=C(Nc1ccncc1)C(=O)c1cn(Cc2ccc(Cl)cc2)c2ccccc12 [INDIBULIN]
IC50 [1]: 50 nM

CC(=O)O[C@H]1C(=O)[C@@]2(C)[C@H]([C@H](OC(=O)c3ccccc3)[C@]3(O)C[C@H](OC(=O)[C@H](O)[C@@H](NC(=O)c4ccccc4)c4ccccc4)C(C)=C1C3(C)C)[C@]1(OC(C)=O)CO[C@@H]1C[C@@H]2O [PACLITAXEL]
IC50 (P388): 10 nM

Cc1cc(NC(=O)C(=O)c2cc(Cc3ccc(C#N)cc3)n3ccccc23)sn1 [ROSABULIN]
IC50 (DU-145): 50 nM
IC50 [2]: 50 nM
IC50 (HL-60): 50 nM
IC50 (P388): 10 nM
IC50 [3]: 50 nM
IC50 [1]: 20 nM
IC50 [4]: 10 nM
